Results published in ChEMBL document CHEMBL3593206, “SAR Studies of Exosite-Binding Substrate-Selective Inhibitors of A Disintegrin And Metalloprotease 17 (ADAM17) and Application as Selective in Vitro Probes” (J Med Chem, 2015).
pIC50: −log10 of the molar value. Activity calls are given as the source filed them. The calls are words filed in the database; no cut-off is given here.

Tests used:
[1] = molecular target: T1, 72 kDa type IV collagenase (Homo sapiens, UniProt P08253); experiment: Inhibition of MMP2 (unknown origin) using Mca-KLPGL-Dnp-AR as substrate at 100 uM preincubated for 30 mins followed by substrate addition measured after 1 hr by fluorescence assay relative to control
Method in brief: (§1)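 Inhibitor as 10-point 1:3 dilutions from 300 μM, 30 min at RT. Substrate added from a 30 μM 3× solution. Single fluorescence read (ex 324/em 393 nm) after 1 h at RT.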
Target sequence in this assay (P08253 110-660 limits assumed): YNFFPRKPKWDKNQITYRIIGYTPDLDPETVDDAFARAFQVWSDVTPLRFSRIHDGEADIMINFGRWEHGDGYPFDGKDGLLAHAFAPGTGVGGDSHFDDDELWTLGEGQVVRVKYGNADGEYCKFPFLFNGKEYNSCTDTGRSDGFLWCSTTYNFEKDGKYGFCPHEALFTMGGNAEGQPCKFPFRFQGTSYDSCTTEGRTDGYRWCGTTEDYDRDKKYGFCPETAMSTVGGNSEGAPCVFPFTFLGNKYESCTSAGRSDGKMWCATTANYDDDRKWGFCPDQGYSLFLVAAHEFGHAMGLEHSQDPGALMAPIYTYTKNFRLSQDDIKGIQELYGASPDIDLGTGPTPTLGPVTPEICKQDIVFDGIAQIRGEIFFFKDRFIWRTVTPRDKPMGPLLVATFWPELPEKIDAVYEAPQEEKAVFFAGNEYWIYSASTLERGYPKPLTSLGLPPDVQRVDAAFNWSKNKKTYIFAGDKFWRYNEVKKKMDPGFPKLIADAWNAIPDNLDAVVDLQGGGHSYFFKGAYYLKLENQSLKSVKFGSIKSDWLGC

[2] = molecular target: T2, Matrix metalloproteinase-9 (Homo sapiens, UniProt P14780); experiment: Inhibition of MMP9 (unknown origin) using Mca-KLPGL-Dnp-AR as substrate at 100 uM preincubated for 30 mins followed by substrate addition measured after 1 hr by fluorescence assay relative to control; method in brief: as §1
T2 sequence (P14780 whole entry): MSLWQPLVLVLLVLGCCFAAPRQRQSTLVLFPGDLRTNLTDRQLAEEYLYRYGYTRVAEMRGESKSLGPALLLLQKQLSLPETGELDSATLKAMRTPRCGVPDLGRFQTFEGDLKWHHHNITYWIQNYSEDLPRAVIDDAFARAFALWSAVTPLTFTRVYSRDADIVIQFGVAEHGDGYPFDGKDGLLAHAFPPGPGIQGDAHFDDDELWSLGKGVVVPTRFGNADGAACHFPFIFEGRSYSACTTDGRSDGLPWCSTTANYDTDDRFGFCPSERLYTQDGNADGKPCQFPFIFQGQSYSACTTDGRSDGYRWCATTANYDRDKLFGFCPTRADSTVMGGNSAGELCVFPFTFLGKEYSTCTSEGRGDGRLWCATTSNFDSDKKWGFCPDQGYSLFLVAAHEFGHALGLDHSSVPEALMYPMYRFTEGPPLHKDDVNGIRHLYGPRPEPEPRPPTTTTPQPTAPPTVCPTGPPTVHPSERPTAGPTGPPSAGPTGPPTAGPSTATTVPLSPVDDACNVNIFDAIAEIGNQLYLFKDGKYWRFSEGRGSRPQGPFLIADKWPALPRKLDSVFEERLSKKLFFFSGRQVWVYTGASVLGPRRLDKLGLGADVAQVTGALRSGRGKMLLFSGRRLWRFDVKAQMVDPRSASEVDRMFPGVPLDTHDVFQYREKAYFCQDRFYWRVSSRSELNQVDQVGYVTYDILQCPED

[3] = molecular target: T3, Matrix metalloproteinase-14 (Homo sapiens, UniProt P50281); experiment: Inhibition of MMP14 (unknown origin) using Mca-KLPGL-Dnp-AR as substrate preincubated for 30 mins followed by substrate addition measured after 1 hr by fluorescence assay; method in brief: as §1
[4] = molecular target: T4, Disintegrin and metalloproteinase domain-containing protein 17 (Homo sapiens, UniProt P78536); experiment: Inhibition of ADAM17 in human SW480 cells assessed as inhibition of PMA-stimulated wild type PTK7 shedding at 25 to 100 uM after 16 hrs by Western blot analysis; assay type: cell-based
T4 sequence (P78536 whole entry, the tested form may be a part): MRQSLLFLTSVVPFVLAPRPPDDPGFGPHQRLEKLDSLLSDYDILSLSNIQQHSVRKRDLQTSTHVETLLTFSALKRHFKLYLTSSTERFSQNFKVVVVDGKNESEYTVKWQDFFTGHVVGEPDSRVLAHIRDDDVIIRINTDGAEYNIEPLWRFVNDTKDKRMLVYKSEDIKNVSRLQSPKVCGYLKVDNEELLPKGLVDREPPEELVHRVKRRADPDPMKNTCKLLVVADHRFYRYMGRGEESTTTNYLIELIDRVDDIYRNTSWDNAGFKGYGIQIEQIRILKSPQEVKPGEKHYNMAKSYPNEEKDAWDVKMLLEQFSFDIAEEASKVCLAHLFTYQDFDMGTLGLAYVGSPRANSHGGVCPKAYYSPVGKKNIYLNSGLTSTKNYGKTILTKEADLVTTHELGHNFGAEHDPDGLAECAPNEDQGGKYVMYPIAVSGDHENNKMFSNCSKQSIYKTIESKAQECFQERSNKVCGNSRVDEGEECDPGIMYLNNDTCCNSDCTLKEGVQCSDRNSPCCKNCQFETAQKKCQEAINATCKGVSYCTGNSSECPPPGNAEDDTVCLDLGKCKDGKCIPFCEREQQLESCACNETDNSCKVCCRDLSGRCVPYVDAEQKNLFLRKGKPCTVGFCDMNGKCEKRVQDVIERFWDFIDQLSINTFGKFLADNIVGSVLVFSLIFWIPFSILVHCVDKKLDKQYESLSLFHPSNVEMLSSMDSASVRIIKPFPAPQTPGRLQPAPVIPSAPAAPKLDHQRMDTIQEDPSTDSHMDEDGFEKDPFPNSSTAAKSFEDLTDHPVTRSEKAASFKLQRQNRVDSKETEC
Method in brief: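 PTK7 shedding tested at 25, 50 and 100 μM in PMA-stimulated cells. HT1080 fibrosarcoma cells carried the L622D PTK7 mutant uncleavable by MT1-MMP; SW480 colorectal cells expressed wild-type PTK7 endogenously. Soluble PTK7 was detected.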

[5] = molecular target: T2, Matrix metalloproteinase-9; experiment: Inhibition of MMP9 (unknown origin) using Mca-KLPGL-Dnp-AR as substrate preincubated for 30 mins followed by substrate addition measured after 1 hr by fluorescence assay; method in brief: as §1
[6] = molecular target: T1, 72 kDa type IV collagenase; experiment: Inhibition of MMP2 (unknown origin) using Mca-KLPGL-Dnp-AR as substrate preincubated for 30 mins followed by substrate addition measured after 1 hr by fluorescence assay; method in brief: as §1
Target sequence in this assay (P08253 whole entry): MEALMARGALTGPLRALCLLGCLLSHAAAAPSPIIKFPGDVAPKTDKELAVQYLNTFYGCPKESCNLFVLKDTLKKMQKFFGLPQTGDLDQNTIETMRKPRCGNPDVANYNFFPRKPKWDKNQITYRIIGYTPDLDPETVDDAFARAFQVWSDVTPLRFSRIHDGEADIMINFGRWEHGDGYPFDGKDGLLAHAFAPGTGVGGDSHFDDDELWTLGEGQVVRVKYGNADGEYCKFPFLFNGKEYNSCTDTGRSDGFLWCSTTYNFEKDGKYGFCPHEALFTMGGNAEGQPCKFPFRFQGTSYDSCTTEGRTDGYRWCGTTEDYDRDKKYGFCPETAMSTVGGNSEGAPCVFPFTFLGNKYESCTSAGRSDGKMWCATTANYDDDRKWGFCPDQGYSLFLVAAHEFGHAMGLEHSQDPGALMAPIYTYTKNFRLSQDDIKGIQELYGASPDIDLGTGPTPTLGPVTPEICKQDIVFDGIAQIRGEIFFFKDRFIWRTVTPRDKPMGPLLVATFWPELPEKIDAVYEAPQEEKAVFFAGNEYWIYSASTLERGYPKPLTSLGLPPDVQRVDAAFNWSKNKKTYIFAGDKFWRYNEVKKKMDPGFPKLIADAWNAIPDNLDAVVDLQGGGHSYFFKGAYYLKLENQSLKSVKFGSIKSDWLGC

[7] = molecular target: T3, Matrix metalloproteinase-14; experiment: Inhibition of MMP14 (unknown origin) using Mca-KLPGL-Dnp-AR as substrate at 100 uM preincubated for 30 mins followed by substrate addition measured after 1 hr by fluorescence assay relative to control
Neutrophil collagenase = Neutrophil collagenase (Homo sapiens, UniProt P22894); experiment: Inhibition of MMP8 (unknown origin) using Mca-KLPGL-Dnp-AR as substrate at 100 uM preincubated for 30 mins followed by substrate addition measured after 1 hr by fluorescence assay relative to control; method in brief: as §1
Sequence of Neutrophil collagenase (P22894 101-467 limits assumed): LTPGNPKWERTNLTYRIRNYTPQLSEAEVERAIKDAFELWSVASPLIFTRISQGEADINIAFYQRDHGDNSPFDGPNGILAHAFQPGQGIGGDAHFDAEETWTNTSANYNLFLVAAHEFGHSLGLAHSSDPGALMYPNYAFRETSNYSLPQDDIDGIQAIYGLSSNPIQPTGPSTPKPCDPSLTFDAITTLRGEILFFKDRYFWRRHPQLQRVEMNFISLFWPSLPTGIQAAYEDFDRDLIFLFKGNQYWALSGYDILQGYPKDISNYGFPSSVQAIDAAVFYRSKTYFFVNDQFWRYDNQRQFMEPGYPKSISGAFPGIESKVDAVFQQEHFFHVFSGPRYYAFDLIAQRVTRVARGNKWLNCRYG

[8] = molecular target: T4, Disintegrin and metalloproteinase domain-containing protein 17; experiment: Inhibition of ADAM17 in human EAhy926 cells assessed as inhibition of neprilysin shedding at 15 uM relative to control; assay type: cell-based
HepG2 = experiment: Cytotoxicity against human HepG2 cells assessed as inhibition of cell viability up to 33 uM after 72 hrs by CellTiter-Glo assay; assay type: cell-based; conditions: hepg2, 72 h
MDA-MB-231 = experiment: Cytotoxicity against human MDA-MB-231 cells assessed as inhibition of cell viability up to 33 uM after 72 hrs by CellTiter-Glo assay; assay type: cell-based; conditions: mda-mb-231, 72 h
[9] = molecular target: T4, Disintegrin and metalloproteinase domain-containing protein 17; experiment: Inhibition of ADAM17 in human THP1 cells assessed as inhibition of LPS-stimulated TNFalpha cleavage after 1 hr by AlphaScreen assay; assay type: cell-based, THP-1
Method in brief: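 THP-1 cells grown in RPMI 1640 with 10% FBS and 0.05 mM 2-mercaptoethanol; 3000 cells per well. Compound given in 3% DMSO for 1 h, then LPS added (1 μg/mL final) and cells incubated overnight at 37 °C. TNFα detected by AlphaScreen using anti-TNFα acceptor beads and streptavidin donor beads, each step 1 h in the dark at RT.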

A549 [10] = experiment: Potentiation of etoposide-mediated inhibition of human A549 cell viability at 40 uM incubated for 1 hr followed by etoposide addition measured after 72 hrs by CellTiter-Glo assay; assay type: functional, cell-based
Method in brief: (§2)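 A549 cells (1250 per well) in serum-free F12 were pretreated 1 h at 37 °C with 40 μM final test compound. Gefitinib, etoposide or doxorubicin was then added as 10-point 1:3 dilutions from 300 μM. After 72 h, viability was read by CellTiter-Glo luminescence and scaled between 100 μM gefitinib (0%) and 1% DMSO (100%).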

ADAM17 (Homo sapiens) [11] = experiment: Inhibition of ADAM17 in HCC1806 cells assessed as inhibition of DDR1 shedding by immunoblot analysis
ADAM17 (Homo sapiens) [12] = experiment: Inhibition of ADAM17 in HCC1806 cells assessed as inhibition of DDR1 shedding at 10 to 40 uM by immunoblot analysis relative to control
[13] = molecular target: T4, Disintegrin and metalloproteinase domain-containing protein 17; experiment: Inhibition of ADAM17 in human SK-MEL-28 cells assessed as inhibition of notch shedding at 25 uM relative to control; assay type: cell-based
A549 [14] = experiment: Potentiation of doxorubicin-mediated inhibition of human A549 cell viability at 40 uM incubated for 1 hr followed by doxorubicin addition measured after 72 hrs by CellTiter-Glo assay; assay type: functional, cell-based; method in brief: as §2
[15] = molecular target: T4, Disintegrin and metalloproteinase domain-containing protein 17; experiment: Inhibition of ADAM17 in human HT1080 cells assessed as inhibition of cell invasion after 5 to 24 hrs by Transwell assay; assay type: cell-based; conditions: HT-1080
[16] = molecular target: T4, Disintegrin and metalloproteinase domain-containing protein 17; experiment: Inhibition of ADAM17 in HTSMC assessed as inhibition of DDR1 shedding by immunoblot analysis
[17] = molecular target: T4, Disintegrin and metalloproteinase domain-containing protein 17; experiment: Inhibition of ADAM17 in HTSMC assessed as inhibition of DDR1 shedding at 10 to 40 uM by immunoblot analysis relative to control

Row | SMILES | inhibition [1] [%] | inhibition [2] [%] | pIC50 [3] | inhibition [4] [%] | pIC50 [5] | pIC50 [6] | inhibition [7] [%] | inhibition (Neutrophil collagenase) [%] | inhibition [8] [%] | Activity (HepG2) | Activity (MDA-MB-231) | pIC50 [9] | Activity (A549 [10]) | inhibition (ADAM17 (Homo sapiens) [11]) | inhibition (ADAM17 (Homo sapiens) [12]) [%] | inhibition [13] [%] | Activity (A549 [14]) | inhibition [15] | inhibition [16] | inhibition [17] [%]
1 | CCCC[C@H]1CN([C@@H](Cc2ccc(O)cc2)CN2CCC[C@H]2CN2C(=O)C(=O)NC[C@H]2Cc2ccc3ccccc3c2)C(=O)C(=O)N1CCC12CC3CC(CC(C3)C1)C2 | 0 | 0 | < 4.00 | 0 | < 4.00 | < 4.00 | 0 | 0 | – | – | – | – | – | – | – | – | – | – | – | –
2 | O=C1NC[C@H](Cc2ccccc2)N(C[C@@H]2CCCN2C[C@@H](CC2CCCCC2)N2C[C@H](Cc3ccc(O)cc3)N(CCc3ccccc3)C(=O)C2=O)C1=O | 0 | 13 | < 4.00 | 0 | < 4.00 | < 4.00 | 27 | 28 | 62 | Non-toxic | Non-toxic | – | – | – | – | – | – | – | – | –
3 | O=C1NC[C@@H](Cc2ccc(O)cc2)N(C[C@@H]2CCCN2C[C@@H](Cc2ccc3ccccc3c2)N2CC(Cc3ccc(O)cc3)N(CCC34CC5CC(CC(C5)C3)C4)C(=O)C2=O)C1=O (single isomer, unassigned) | – | – | < 4.00 | 0 | – | – | 25 | 13 | – | Non-toxic | Non-toxic | 4.00 | inactive | Dose-dependent effect | 59 | 0 | inactive | Dose-dependent effect | Dose-dependent effect | 59
